The list is not random: actives were taken first. Their share in the collection is about 2%.
GPR7 antagonist: blocks human GPR7 receptor signaling; P48145; GPR7-expressing cells, fluorescence antagonist assay; inhibition, % at 4.4 µM; 290,000 tested, 1.1% active; in the data active means inhibition above about 16%, passing the limit was not always enough;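 further: cells stimulated with the agonist NPW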
TRPML3 agonist: human mucolipin-3 channel agonism | activation, % at 3 µM | AID 1448 | Q8TDD5 | 220,000 tested, 0.29% active | HEK293 TRPML3-YFP, Fluo-8 calcium fluorescence; 100% = the carbachol control signal;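 active means activation above its plate's cutoff, the mean activation of the plate's test wells plus 3 SD, cut at about 12% in these data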
Target sequence (Q8TDD5 whole entry, looked up): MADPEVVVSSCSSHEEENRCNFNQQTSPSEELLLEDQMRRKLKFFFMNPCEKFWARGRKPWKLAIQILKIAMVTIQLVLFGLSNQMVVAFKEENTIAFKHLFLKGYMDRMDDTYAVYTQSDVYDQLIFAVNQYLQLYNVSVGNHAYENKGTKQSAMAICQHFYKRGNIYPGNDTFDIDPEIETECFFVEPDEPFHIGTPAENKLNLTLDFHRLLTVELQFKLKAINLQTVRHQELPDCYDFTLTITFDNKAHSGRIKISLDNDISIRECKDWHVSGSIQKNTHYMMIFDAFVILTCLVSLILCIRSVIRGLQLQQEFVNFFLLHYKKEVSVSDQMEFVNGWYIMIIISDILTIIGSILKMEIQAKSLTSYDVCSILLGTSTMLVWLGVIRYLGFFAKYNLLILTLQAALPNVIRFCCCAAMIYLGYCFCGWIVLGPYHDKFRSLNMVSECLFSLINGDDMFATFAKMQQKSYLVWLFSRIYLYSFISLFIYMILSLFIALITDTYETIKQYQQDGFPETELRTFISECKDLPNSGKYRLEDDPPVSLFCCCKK
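Test system: HEK293 cells stably carrying human TRPML3-YFP; Doses: single dose, 3 µM final nominal compound, 0.3% DMSO final; Schedule: dye loading 1 h 37 °C then 30 min ambient, 125 s read; Technique: Fluo-8 calcium fluorescence; Benchmarks: high control carbachol 87 µM, low control DMSO.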
CRFR2-BP ag: CRF-BP/CRF-R2 complex agonism. AID 588473. activation, % at 13.2 µM. 350,000 tested, 0.46% active. HEK293 CRF-R2/CRF-BP, calcium dye fluorescence (FLIPR); percent of saturating CRF peptide response;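 active means activation of at least 50%, plus an integration ratio under a set limit after plate pattern correction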
CRFR2-BP antag: blocks CRF-induced signaling of the CRF-BP/CRF-R2 complex | HEK293 CRF-R2/CRF-BP, CRF-induced calcium fluorescence | inhibition, % at 11.8 µM | 350,000 tested, 0.59% active | AID 588475;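 active means inhibition of the ligand-induced calcium signal above about 50% at the single tested concentration, limit read from the data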
zfTRPN1 agonist: agonists of zebrafish TRPN1 channel | AID 1424 | activation, % at 3 µM | HEK293 zebrafish TRPN1-YFP, Fluo-8 calcium fluorescence; 100% = response to 87 µM carbachol | 220,000 tested, 0.18% active;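 active means activation above its plate's cutoff, the mean activation of test wells on that plate plus 3 SD, cut at about 19% in these data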
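System: zebrafish TRPN1-YFP in HEK293 cells / Dosing: 3 µM single point / Timing: dye loading 1 h at 37 °C, then 30 min room temperature / Signal: Fluo-8 calcium fluorescence, excitation 470-495 nm, emission 515-575 nm / Read-out basis: percent activation from peak over basal fluorescence ratio, control-normalized / Control set: high carbachol 87 µM, low DMSO alone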
Of the large screens only hits and unclear results are named; the others gave an inactive call.

C=CCC1(CC=C)CCCN1C(=O)c1cc(COc2ccc(C)nc2)on1	none (no result: TRPML3 agonist, zfTRPN1 agonist)
CCOC(=O)CNC(=O)c1ccc2[nH]c3ccccc3c2c1	none
CCOC(=O)C1C(c2ccc3c(c2)OCO3)NC(=O)NC1(O)C(F)(F)F (configuration not stated)	zfTRPN1 agonist 28
CCCn1cc(S(=O)(=O)c2ccc(F)cc2)c(=O)c2cc(OCC)ccc21	none (no result: TRPML3 agonist, zfTRPN1 agonist)
CCCCC(=O)OCC(=O)C1(O)Cc2c(O)c3c(c(O)c2C(OC2CC(NC(=O)C(F)(F)F)C(O)C(C)O2)C1)C(=O)c1c(OC)cccc1C3=O (configuration not stated)	none (no result: GPR7 antagonist, TRPML3 agonist, zfTRPN1 agonist)
O=C(c1ccco1)c1cn(CC(=O)N2CCCc3ccccc32)c2ccccc12	GPR7 antagonist 19
COc1ccc(/C=C/C(=O)NCc2cn(C)nc2C)cc1COc1ccc(Cl)cc1Br	CRFR2-BP antag 92
C[C@@H]1CN([C@H](C)CO)C(=O)CCCn2cc(nn2)CO[C@H]1CN(C)C(=O)c1cc(-c2ccccc2)on1	none (no result: GPR7 antagonist, TRPML3 agonist, zfTRPN1 agonist)
O=C(/C=C/c1ccc(Br)cc1)c1ccco1	GPR7 antagonist 22.2
Cn1nnnc1SCCNCc1ccccc1OCc1ccc(Cl)cc1	none
COc1cc(C(=O)Nc2ccn(C)n2)ccc1OC(F)F	none (no result: GPR7 antagonist, TRPML3 agonist, zfTRPN1 agonist)
O=C(CN1CCN(CC(=O)c2ccccc2)CC1)c1ccccc1	none (no result: GPR7 antagonist, TRPML3 agonist, zfTRPN1 agonist)
Cn1c(N)c(C(=O)COC(=O)CNS(=O)(=O)c2ccc(Cl)c(Cl)c2)c(=O)n(C)c1=O	CRFR2-BP antag 65
O=C(NCC1CCCCC1)c1cc(S(=O)(=O)N2CCOCC2)ccc1F	none (no result: GPR7 antagonist, TRPML3 agonist, zfTRPN1 agonist)
CC(C)NC(=O)CN1C(=O)CSc2ccc(S(=O)(=O)N3CCCC3)cc21	CRFR2-BP antag 64 (no result: TRPML3 agonist, zfTRPN1 agonist)
CCN(C(=O)COc1cc(=O)n(CC)c2ccccc12)c1cccc(Cl)c1	none
CCN(c1ccccc1)S(=O)(=O)c1nnc(NC(=O)C(C)(C)C)s1	none (no result: TRPML3 agonist, zfTRPN1 agonist)
O=C(COC(=O)c1ccc(O)cc1)Nc1ccccc1	none (no result: TRPML3 agonist, zfTRPN1 agonist)
Cc1nnc(SCC(=O)N2CCc3ccccc32)s1	GPR7 antagonist 16
CCOc1ccc(NC(=O)COC(=O)CNC(=O)c2ccc(-c3ccccc3)cc2)cc1	none (no result: GPR7 antagonist, TRPML3 agonist, zfTRPN1 agonist)
COCCn1c(-c2ccc(Cl)cc2)nc2c(c(=O)c3ccccc3n2C)c1=O	none (no result: CRFR2-BP ag, CRFR2-BP antag)
COc1ccc(CCn2c(-c3ccccc3)nc3c(c(=O)c4ccccc4n3C)c2=O)cc1	none (no result: CRFR2-BP ag, CRFR2-BP antag)
COc1ccc(CCNC(=O)c2cccn2C)cc1	CRFR2-BP antag 55 (no result: TRPML3 agonist, zfTRPN1 agonist)
Cc1cccc(C(=O)NC(=S)NNC(=O)c2cccs2)c1	CRFR2-BP ag 269.5
Cc1ccccc1CNC(=O)Nc1cccs1	CRFR2-BP antag 53.0
COc1ccc(Cn2c(C3CCCCC3)nc3c(c(=O)c4ccccc4n3C)c2=O)cc1	none
O=C(C1=C(O)C(=O)N(CCc2ccccc2)C1c1ccncc1)c1cc2ccccc2o1 (configuration not stated)	none
CCOC(=O)C1=C(C)N=C2SCCC(=O)N2[C@@H]1/C=C/c1ccccc1	none
O=C(Nc1ccc(S(=O)(=O)N2CCOCC2)cc1)c1cc(-c2cc(Cl)ccc2O)n[nH]1	GPR7 antagonist 20
Cc1ccc(-n2nc3c(c2NC(=O)c2ccc(OC(C)C)cc2)CS(=O)C3)cc1 (configuration not stated)	CRFR2-BP antag 68
Cc1ccc(C(=O)CC(=O)c2cc(Cl)ccc2O)cc1	CRFR2-BP ag 68
CCN(C(=O)C(=O)c1c[nH]c2ccccc12)c1ccccc1	none (no result: TRPML3 agonist, zfTRPN1 agonist)
C=CCn1c(COc2ccccc2)nnc1SCC(=O)N/N=C/c1cc(Cl)ccc1O	CRFR2-BP antag 60.5
CC(C)CC(=O)Nc1ccc(C(=O)COC(=O)Cc2n[nH]c(=O)c3ccccc23)cc1	CRFR2-BP ag 51 (no result: GPR7 antagonist, TRPML3 agonist, zfTRPN1 agonist)
CN(C)c1ccc(/C=N/NC(=O)CCCO)cc1	none
O=C(NN=Cc1c(O)ccc2ccccc12)c1ccncc1	CRFR2-BP ag 149 (no result: GPR7 antagonist, TRPML3 agonist, zfTRPN1 agonist)
Cc1ccc(/C=C/c2nc3ccccc3s2)s1	none
COc1ccc2oc(C(=O)OCC(=O)NCc3ccco3)c(C)c2c1	none (no result: GPR7 antagonist, TRPML3 agonist, zfTRPN1 agonist)
CC1=CC(=O)C(C(C)=Nc2cccc(Cl)c2)C(=O)O1 (configuration not stated)	none (no result: GPR7 antagonist, TRPML3 agonist, zfTRPN1 agonist)
O=C(CN1C(=O)NC(CCc2ccccc2)C1=O)NC1CC1 (configuration not stated)	GPR7 antagonist 24
CC(C)(C)c1ccc(C2CC2C(=O)N/N=C\c2ccc[nH]2)cc1 (configuration not stated)	none
O=c1oc(-c2ccco2)nc2sc3c(c12)CCCC3	CRFR2-BP antag 52
CN(C)c1ccc(/C=C/c2nc3ccccc3s2)cc1	CRFR2-BP ag 65
C(#Cc1ccccc1)C[N+]1(CC#Cc2ccccc2)CCCCC1	none
Cn1cc(/C=C2\SC(=S)N(NC(=O)c3ccccc3)C2=O)c2ccccc21	CRFR2-BP ag 72
CCOC(=O)c1c(C)[nH]c(C(=O)OCC(=O)NC2(C#N)CCCCC2)c1C	none (no result: GPR7 antagonist, TRPML3 agonist, zfTRPN1 agonist)
Cc1nc(Cl)sc1C(=O)Nc1ccccc1	none
Cc1nc(Cl)c(C#N)cc1-c1ccccc1	none
CC1C(=O)C(C)C(c2ccc(Br)cc2)NC1c1ccc(Br)cc1 (configuration not stated)	none (no result: TRPML3 agonist, zfTRPN1 agonist)
O=C(Nc1ccccc1)c1sccc1Oc1ccc([N+](=O)[O-])cc1F	CRFR2-BP antag 64
CCCCn1c(SCc2c(C)noc2C)nc2cc(S(N)(=O)=O)ccc21	CRFR2-BP antag 54.0
CSC1=NSC2=NC(=O)/C(=C/c3coc4ccc(O)cc4c3=O)C(=N)N12	CRFR2-BP ag 79.3
CC(=O)N=c1sc(S(N)(=O)=O)nn1C	CRFR2-BP antag 111
CC(=O)Nc1ccnn1C1CCN(C(=O)c2cccc(C)c2C)CC1	none (no result: TRPML3 agonist, zfTRPN1 agonist)
COc1ccc(NS(=O)(=O)c2ccc3oc(=O)ccc3c2)cc1	none (no result: TRPML3 agonist, zfTRPN1 agonist)
O=C(CCNC(=O)C1CCN(S(=O)(=O)c2ccccc2)CC1)NCc1ccc(Cl)c(Cl)c1	none (no result: TRPML3 agonist, zfTRPN1 agonist)
C1=C(c2ccc(-c3ccccc3)cc2)Nc2ncnn2C1c1ccco1 (configuration not stated)	GPR7 antagonist 25.6, CRFR2-BP ag 208.3
CCc1ccc(Nc2nnc(SC(C)C(=O)NC3CC3)s2)cc1 (configuration not stated)	CRFR2-BP antag 79 (no result: GPR7 antagonist, TRPML3 agonist, zfTRPN1 agonist)
NC(=S)NNC(=O)C12CC3CC(CC(C3)C1)C2	CRFR2-BP ag 125.1, zfTRPN1 agonist 28.5
CC1CCCCC1NC(=O)CSc1nnc(C(F)(F)F)n1C (configuration not stated)	none (no result: GPR7 antagonist, TRPML3 agonist, zfTRPN1 agonist)
Cc1ccc(N/N=C(\C#N)C(N)=S)c(C)c1	CRFR2-BP ag 60
O=C1c2ccc(-c3ccc4c(c3)C(=O)N(CCCO)C4=O)cc2C(=O)N1CCCO	none

Screening data: PubChem BioAssay, several laboratories
